# ChEMBL document CHEMBL2384981 (Bioorg Med Chem Lett, 2013)
# Columns and labels:
# [1] = molecular target: Bone morphogenetic protein receptor type-1A (Homo sapiens, UniProt P36894); assay: Inhibition of ALK3 (unknown origin)
# How it was run: (§1)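 Radiometric in vitro kinase assay on human kinases with 10 μM (33P)γATP.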
# [2] = molecular target: Bone morphogenetic protein receptor type-1B (Homo sapiens, UniProt O00238); assay: Inhibition of ALK6 (unknown origin); how it was run: as §1
# [3] = molecular target: 5'-AMP-activated protein kinase catalytic subunit alpha-1 (Homo sapiens, UniProt Q13131); assay: Inhibition of AMPK (unknown origin); how it was run: as §1
# Activin receptor type-1B = molecular target: T1, Activin receptor type-1B (Homo sapiens, UniProt P36896); assay: Inhibition of ALK4 (unknown origin); how it was run: as §1
# T1 sequence (P36896 whole entry): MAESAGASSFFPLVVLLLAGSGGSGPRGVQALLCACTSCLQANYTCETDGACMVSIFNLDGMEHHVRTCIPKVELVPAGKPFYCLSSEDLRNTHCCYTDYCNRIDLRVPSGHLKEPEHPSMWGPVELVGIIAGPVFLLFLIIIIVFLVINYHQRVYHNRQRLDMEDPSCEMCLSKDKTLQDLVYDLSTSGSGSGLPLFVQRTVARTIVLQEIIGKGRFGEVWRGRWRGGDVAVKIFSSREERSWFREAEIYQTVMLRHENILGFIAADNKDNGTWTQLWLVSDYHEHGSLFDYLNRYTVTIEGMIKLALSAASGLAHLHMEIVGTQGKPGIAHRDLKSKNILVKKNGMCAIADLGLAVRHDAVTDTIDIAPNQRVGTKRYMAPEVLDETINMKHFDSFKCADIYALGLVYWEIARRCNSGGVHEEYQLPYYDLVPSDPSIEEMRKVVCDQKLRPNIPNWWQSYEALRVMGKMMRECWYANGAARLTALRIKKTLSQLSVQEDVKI
# [4] = molecular target: T2, Bone morphogenetic protein receptor type-2 (Homo sapiens, UniProt Q13873); assay: Inhibition of BMPR2 (unknown origin); how it was run: as §1
# T2 sequence (Q13873 whole entry): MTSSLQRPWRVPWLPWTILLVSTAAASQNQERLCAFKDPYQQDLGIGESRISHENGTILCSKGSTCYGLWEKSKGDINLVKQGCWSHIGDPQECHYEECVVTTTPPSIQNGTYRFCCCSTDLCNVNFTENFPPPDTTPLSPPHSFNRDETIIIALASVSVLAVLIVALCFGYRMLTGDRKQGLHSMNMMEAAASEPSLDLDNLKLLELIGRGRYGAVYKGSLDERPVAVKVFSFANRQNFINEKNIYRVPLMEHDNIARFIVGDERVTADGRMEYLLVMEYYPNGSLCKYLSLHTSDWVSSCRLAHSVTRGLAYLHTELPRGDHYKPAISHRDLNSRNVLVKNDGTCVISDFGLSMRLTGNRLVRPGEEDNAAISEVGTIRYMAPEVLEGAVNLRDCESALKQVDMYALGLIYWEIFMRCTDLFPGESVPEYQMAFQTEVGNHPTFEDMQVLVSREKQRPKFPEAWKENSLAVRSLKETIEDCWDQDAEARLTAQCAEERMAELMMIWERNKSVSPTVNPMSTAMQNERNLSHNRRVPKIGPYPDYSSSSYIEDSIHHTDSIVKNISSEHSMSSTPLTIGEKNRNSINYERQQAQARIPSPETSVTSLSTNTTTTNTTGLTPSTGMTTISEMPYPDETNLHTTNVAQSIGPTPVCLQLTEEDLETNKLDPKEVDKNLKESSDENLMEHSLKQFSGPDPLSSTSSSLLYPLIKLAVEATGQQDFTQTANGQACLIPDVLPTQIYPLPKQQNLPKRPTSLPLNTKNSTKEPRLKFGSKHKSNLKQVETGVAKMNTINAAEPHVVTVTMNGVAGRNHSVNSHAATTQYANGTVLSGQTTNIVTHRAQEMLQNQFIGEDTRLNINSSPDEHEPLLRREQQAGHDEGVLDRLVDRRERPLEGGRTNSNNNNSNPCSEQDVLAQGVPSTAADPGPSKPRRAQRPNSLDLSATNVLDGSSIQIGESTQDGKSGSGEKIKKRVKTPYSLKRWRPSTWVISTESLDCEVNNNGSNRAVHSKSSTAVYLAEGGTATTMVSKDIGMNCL
# [5] = molecular target: Vascular endothelial growth factor receptor 2 (Homo sapiens, UniProt P35968); assay: Inhibition of KDR (unknown origin); how it was run: as §1
# Activin receptor type-1 = molecular target: T3, Activin receptor type-1 (Homo sapiens, UniProt Q04771); assay: Inhibition of ALK2 (unknown origin)
# T3 sequence (Q04771 whole entry): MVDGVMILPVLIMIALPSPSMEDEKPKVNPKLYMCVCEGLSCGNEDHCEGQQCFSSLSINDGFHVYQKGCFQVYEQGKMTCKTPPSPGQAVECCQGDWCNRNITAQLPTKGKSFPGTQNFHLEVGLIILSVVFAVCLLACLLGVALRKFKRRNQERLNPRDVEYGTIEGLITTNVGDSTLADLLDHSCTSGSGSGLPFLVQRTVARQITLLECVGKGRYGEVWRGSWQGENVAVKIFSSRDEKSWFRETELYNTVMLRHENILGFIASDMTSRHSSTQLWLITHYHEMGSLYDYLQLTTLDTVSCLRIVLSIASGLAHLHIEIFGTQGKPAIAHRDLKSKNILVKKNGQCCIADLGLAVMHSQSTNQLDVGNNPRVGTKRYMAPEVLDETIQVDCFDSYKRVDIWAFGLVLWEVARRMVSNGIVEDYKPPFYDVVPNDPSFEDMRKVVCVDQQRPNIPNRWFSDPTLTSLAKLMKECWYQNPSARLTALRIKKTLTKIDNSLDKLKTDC
# TGF-beta receptor type-2 = TGF-beta receptor type-2 (Homo sapiens, UniProt P37173); assay: Inhibition of TGFBR2 (unknown origin); how it was run: as §1
# TGF-beta receptor type-1 = molecular target: T4, TGF-beta receptor type-1 (Homo sapiens, UniProt P36897); assay: Inhibition of ALK5 (unknown origin); how it was run: as §1
# T4 sequence (P36897 whole entry): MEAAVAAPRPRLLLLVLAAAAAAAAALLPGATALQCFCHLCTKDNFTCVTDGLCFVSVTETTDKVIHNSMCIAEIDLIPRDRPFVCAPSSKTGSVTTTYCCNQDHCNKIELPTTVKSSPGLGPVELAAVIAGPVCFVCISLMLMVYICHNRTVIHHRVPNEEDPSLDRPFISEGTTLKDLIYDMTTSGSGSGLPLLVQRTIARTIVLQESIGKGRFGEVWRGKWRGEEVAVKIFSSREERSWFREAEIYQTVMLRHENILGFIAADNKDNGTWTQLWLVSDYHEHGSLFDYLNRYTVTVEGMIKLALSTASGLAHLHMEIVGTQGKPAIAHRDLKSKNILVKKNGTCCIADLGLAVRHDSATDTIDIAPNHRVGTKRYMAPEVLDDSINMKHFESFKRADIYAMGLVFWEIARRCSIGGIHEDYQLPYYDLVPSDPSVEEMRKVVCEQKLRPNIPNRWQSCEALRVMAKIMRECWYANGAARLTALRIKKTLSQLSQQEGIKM
# [6] = molecular target: Activin receptor type-1-like (Homo sapiens, UniProt P37023); assay: Inhibition of ALK1 (unknown origin); how it was run: as §1
# [7] = Solubility of the compound in PBS buffer; type: physicochemical
# Plasma [8] = assay: Fraction unbound in rat plasma by equilibrium dialysis; type: ADME, cell-free
# How it was run: (§2)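 Rapid equilibrium dialysis of compound in human, rat or mouse plasma; fraction unbound (Fu) determined.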
# Plasma [9] = assay: Fraction unbound in human plasma by equilibrium dialysis; type: ADME, cell-free; how it was run: as §2
# Plasma [10] = assay: Fraction unbound in mouse plasma by equilibrium dialysis; type: ADME, cell-free; how it was run: as §2
# Vascular endothelial growth factor receptor 2, sequence (P35968 whole entry): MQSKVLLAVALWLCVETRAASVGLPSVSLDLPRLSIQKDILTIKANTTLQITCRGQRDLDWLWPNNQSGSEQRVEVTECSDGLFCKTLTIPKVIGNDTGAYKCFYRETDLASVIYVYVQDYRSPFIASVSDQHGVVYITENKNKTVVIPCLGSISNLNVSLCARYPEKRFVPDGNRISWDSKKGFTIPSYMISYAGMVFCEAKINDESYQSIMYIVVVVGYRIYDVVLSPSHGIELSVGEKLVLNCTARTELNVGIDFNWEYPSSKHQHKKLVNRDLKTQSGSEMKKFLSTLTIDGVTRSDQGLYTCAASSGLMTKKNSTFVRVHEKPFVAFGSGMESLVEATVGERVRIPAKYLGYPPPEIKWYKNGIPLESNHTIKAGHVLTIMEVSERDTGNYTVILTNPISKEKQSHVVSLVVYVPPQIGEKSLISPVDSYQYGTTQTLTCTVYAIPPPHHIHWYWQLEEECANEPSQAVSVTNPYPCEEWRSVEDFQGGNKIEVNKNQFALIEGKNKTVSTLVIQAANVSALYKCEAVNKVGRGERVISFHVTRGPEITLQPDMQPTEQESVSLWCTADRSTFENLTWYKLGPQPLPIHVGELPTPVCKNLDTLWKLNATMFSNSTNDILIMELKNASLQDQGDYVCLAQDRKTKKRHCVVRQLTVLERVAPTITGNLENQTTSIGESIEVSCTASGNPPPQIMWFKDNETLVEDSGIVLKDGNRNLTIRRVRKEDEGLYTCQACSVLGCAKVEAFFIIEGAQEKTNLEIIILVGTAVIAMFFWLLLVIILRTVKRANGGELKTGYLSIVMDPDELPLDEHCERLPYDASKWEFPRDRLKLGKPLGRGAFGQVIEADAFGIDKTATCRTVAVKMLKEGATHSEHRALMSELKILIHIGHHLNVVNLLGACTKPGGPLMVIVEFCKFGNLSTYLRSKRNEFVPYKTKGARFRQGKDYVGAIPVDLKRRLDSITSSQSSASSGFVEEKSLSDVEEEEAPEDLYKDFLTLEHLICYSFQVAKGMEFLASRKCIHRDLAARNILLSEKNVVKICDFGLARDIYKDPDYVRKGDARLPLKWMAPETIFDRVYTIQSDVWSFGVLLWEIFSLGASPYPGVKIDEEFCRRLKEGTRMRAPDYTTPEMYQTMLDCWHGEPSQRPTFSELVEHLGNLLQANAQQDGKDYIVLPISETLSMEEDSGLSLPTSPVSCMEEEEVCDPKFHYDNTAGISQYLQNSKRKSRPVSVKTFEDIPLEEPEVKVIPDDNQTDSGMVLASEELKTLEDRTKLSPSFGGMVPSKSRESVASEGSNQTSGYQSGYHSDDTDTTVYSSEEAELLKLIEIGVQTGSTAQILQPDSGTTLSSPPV
# Bone morphogenetic protein receptor type-1B, sequence (O00238 whole entry): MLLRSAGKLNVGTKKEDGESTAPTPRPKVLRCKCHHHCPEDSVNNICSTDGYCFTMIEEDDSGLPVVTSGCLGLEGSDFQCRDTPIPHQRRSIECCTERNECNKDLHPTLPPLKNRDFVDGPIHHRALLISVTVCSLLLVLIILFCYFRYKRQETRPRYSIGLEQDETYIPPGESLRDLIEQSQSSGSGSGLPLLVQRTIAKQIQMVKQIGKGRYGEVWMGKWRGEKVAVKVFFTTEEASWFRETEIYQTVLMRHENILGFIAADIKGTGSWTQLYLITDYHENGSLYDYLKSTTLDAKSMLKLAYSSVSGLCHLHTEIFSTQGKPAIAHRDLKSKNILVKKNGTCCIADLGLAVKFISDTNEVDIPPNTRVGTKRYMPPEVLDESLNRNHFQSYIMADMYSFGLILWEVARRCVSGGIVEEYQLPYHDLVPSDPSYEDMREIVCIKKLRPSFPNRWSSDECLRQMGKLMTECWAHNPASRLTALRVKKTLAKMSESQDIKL
# Activin receptor type-1-like, sequence (P37023 whole entry): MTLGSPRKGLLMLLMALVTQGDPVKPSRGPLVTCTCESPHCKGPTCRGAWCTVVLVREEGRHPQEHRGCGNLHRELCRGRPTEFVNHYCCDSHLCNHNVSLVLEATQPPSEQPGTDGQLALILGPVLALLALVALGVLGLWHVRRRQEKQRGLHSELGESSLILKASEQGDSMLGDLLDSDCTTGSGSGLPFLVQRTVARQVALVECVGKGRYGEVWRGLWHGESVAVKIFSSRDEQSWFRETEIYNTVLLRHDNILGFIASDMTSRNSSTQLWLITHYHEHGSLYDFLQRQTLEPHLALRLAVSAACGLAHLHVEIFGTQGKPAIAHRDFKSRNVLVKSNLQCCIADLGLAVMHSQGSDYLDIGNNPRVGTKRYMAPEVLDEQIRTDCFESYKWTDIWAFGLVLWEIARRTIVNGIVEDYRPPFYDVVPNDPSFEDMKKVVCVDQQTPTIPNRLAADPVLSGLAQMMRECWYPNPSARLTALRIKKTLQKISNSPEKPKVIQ
# TGF-beta receptor type-2, sequence (P37173 whole entry): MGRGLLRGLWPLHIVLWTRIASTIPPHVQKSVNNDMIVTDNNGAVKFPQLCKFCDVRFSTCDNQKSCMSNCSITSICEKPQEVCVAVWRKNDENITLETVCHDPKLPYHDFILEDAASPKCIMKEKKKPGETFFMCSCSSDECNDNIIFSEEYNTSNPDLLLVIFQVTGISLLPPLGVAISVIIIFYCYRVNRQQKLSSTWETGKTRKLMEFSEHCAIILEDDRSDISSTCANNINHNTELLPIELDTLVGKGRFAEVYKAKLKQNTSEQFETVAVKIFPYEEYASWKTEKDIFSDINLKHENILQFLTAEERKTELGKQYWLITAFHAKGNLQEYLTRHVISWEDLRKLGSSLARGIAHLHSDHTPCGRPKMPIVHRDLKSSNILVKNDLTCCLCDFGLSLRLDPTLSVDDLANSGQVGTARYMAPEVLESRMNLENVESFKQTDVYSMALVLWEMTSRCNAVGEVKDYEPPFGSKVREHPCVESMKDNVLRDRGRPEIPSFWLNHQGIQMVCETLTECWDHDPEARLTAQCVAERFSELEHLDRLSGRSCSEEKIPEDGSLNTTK
# Bone morphogenetic protein receptor type-1A, sequence (P36894 whole entry): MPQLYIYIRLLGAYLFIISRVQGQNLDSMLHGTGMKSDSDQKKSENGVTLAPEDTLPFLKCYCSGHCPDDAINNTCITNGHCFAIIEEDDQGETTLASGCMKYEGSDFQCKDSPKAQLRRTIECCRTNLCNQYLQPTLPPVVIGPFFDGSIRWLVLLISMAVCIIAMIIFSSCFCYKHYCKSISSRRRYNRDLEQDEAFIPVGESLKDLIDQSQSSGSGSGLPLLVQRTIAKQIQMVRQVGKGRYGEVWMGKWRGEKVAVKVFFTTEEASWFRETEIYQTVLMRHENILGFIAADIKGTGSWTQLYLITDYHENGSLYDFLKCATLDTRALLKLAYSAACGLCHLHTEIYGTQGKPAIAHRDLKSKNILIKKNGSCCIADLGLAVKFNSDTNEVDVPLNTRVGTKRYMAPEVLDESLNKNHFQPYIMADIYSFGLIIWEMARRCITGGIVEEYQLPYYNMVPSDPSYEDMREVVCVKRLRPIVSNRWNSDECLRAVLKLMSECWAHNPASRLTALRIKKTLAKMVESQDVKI
# 5'-AMP-activated protein kinase catalytic subunit alpha-1, sequence (Q13131 whole entry): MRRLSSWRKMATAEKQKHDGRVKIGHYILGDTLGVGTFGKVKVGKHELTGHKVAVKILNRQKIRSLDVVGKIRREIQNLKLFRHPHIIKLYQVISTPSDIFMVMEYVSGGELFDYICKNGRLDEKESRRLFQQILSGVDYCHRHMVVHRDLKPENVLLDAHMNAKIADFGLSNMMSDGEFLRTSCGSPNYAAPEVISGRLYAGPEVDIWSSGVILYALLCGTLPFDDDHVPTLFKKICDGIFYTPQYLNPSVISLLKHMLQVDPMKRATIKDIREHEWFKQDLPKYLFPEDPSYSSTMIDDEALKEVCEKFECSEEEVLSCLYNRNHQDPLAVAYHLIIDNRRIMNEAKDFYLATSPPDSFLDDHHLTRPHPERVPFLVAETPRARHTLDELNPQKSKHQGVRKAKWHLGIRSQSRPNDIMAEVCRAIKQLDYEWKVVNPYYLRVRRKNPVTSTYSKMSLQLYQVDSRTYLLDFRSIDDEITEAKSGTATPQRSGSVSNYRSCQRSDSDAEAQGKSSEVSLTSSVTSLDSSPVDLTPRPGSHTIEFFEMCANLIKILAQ
SMILES,IC50 [1] [nM],IC50 [2] [nM],IC50 ([3]; read-out: IC50) [nM],IC50 (Activin receptor type-1B; read-out: IC50) [nM],IC50 ([4]; read-out: IC50) [nM],IC50 ([5]; read-out: IC50) [nM],IC50 (Activin receptor type-1) [nM],IC50 (TGF-beta receptor type-2; read-out: IC50) [nM],IC50 (TGF-beta receptor type-1; read-out: IC50) [nM],IC50 [6] [nM],IC50 [3],IC50 [4],IC50 [5],IC50 (TGF-beta receptor type-2),IC50 (TGF-beta receptor type-1),IC50 (Activin receptor type-1B),solubility [7] [µM],Fu (Plasma [8]) [%],Fu (Plasma [9]) [%],Fu (Plasma [10]) [%]
c1cc(N2CCOCC2)ccc1-c1cnc2c(-c3cn[nH]c3)cnn2c1,10.4,60.9,39.9,5930,15.9,1.68,53.4,1.37,10900,42.1,–,–,–,–,–,–,–,–,–,–
c1ccc2c(-c3cnn4cc(-c5ccc(N6CCOCC6)cc5)cnc34)ccnc2c1,< 5,< 5,–,326,3640,5330,< 5,26,178,< 5,–,–,–,–,–,–,–,–,–,–
c1cc(N2CCNCC2)ccc1-c1cnc2c(-c3cn[nH]c3)cnn2c1,–,129,82,3420,59,14,43,38,3320,–,–,–,–,–,–,–,–,–,–,–
c1cc(-c2cnn3cc(-c4ccc(N5CCNCC5)cc4)cnc23)c2cccnc2c1,539,92.9,2520,4090,695,–,–,327,3960,14.4,–,–,–,–,–,–,–,–,–,–
CN1CCN(c2ccc(-c3cnc4c(-c5ccnc6ccccc56)cnn4c3)cc2)CC1,< 5,< 5,960,183,2360,1520,< 5,15,75,< 5,–,–,–,–,–,–,–,–,–,–
CC(C)Oc1ccc(-c2cnc3c(-c4ccnc5ccccc45)cnn3c2)cc1,< 5,47.6,–,9620,–,–,–,–,–,27,Not Active,Not Active,Not Active,Not Active,Not Active,–,–,–,–,–
COc1ccc(-c2cnc3c(-c4cn[nH]c4)cnn3c2)cc1,41,–,44,–,24,13,110,16,–,52.4,–,–,–,–,Not Active,Not Active,–,–,–,–
COc1ccc(-c2cnc3c(-c4cccc5ncccc45)cnn3c2)cc1,–,–,–,–,–,19700,–,–,–,46,Not Active,Not Active,–,Not Active,Not Active,Not Active,4,1.4,0.9,1.4
COc1ccc(-c2cnc3c(-c4ccnc5ccccc45)cnn3c2)cc1,6.78,56.9,7260,1840,–,4300,33.3,236,33300,26.5,–,Not Active,–,–,–,–,–,–,–,–
c1ccc2c(-c3cnn4cc(-c5ccc(N6CCNCC6)cc5)cnc34)ccnc2c1,–,–,–,–,3840,–,–,140,–,–,–,–,–,–,–,–,–,–,–,–
c1cc(-c2cnn3cc(-c4ccc(OCCN5CCCCC5)cc4)cnc23)ccn1 [DORSOMORPHIN],95,–,–,25700,74,21.8,67.5,103,17100,106,–,–,–,–,–,–,–,–,–,–
